This is an account of results in ChEMBL document CHEMBL1158588, “Discovery of brain-penetrant, orally bioavailable aminothienopyridazine inhibitors of tau aggregation” (J Med Chem, 2010).

For one data set, the species on record is Homo sapiens. Put plainly: Inhibition of human full length tau40 protein-mediated bovine brain tubulin assembly at 62.5 uM by MT assembly assay. The procedure, abridged: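 Wild-type full-length human tau40 (2N4R, 25 µM) was preincubated with compound at 62.5 µM in RAB pH 6.9 for 120 min at room temperature. Bovine brain tubulin and GTP were then added, giving final concentrations of 30 µM tubulin, 20 µM tau, 50 µM compound and 2 mM GTP. Absorbance at 340 nm was read every minute for 45 min at 37 °C.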

Data set [1] can be described thus: Aqueous solubility in sodium acetate buffer at pH 7.0 by turbidimetric measurements. It counts as physicochemical. The procedure, abridged:
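Compounds were serially diluted 2.5-fold in DMSO, then diluted 100-fold into 100 mM NaOAc pH 7.0 (final 200 µM down to 0.03 µM, 1% DMSO). Plates were agitated for 2.5 h and absorbance was read at 550–700 nm with the DMSO blank subtracted. The solubility limit was taken as the concentration before the one where mean absorbance exceeded 0.03 AU.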

The nature of data set [2]: Inhibition of heparin-induced K18PL tau protein aggregation assessed as thioflavin T binding by fluorescence assay relative to control. Particulars: concentration not given here.
A short description of data set [3]: Inhibition of K18PL tau protein aggregation by orthogonal sedimentation based SDS-PAGE relative to control. Conditions: concentration not given here.
Data set [4] can be described thus: Inhibition of tau40 protein aggregation by orthogonal sedimentation based SDS-PAGE relative to control. On the set-up: concentration or dose not given beside the values. Particulars: concentration not given here.
In another data set the test system is HEK293. Put plainly: Cytotoxicity against HEK293 cells up to 100 uM after 72 hrs by alamar blue assay. Conditions: human, hek293, 72 h. It counts as cell-based. The procedure, abridged: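 HEK-293 cells were plated at 20,000 per well in DMEM with 10% FCS. After 24 h, half-log compound dilutions starting at 200 µM were added. Cells were cultured for 72 h, and viability was read by Alamar blue fluorescence. CC50 values were fitted from the curves.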

The subject of the next data set is Brain. Put plainly: Drug level in brain of B6C3F1 mouse at 5 mg/kg, ip by LC-MS/MS analysis. It is filed as ADME, organism-based. On the set-up: dose 5 mg/kg, route intraperitoneal. Conditions: in vivo. The procedure, abridged:
(§1)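 Three female B6C3F1 mice per compound were given 5 mg/kg i.p. Brain and plasma were sampled at a single 1 h time point. Brain was homogenized 1:2 w/v in 10 mM ammonium acetate pH 5.7, and plasma was collected in EDTA. Samples were extracted with acetonitrile and quantified by LC-MS/MS MRM against spiked calibration curves. B/P was taken as the brain/plasma ratio.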

In data set [5] the test system is Plasma. Description: Drug level in plasma of B6C3F1 mouse at 5 mg/kg, ip by LC-MS/MS analysis. It is filed as ADME, organism-based. Details: dose 5 mg/kg, route intraperitoneal. Particulars: in vivo. The procedure, abridged:
as §1

Data set [6] in a line: Ratio of drug level from brain to plasma of B6C3F1 mouse at 5 mg/kg, ip by LC-MS/MS analysis. It is filed as ADME, organism-based. Details: dose 5 mg/kg, route intraperitoneal. The procedure, abridged:
as §1

Data set [7] in a line: Ratio of drug level from brain to plasma of B6C3F1 mouse at 2 mg/kg, iv. It is filed as ADME, organism-based. Details: dose 2 mg/kg, route intravenous. Conditions: read-out: BPR. The procedure, abridged: (§2)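 Female B6C3F1 mice, two months old, given 2 mg/kg i.v., three mice per time point at 0.5, 1, 2, 4, 8 and 16 h. Brain hemispheres were homogenized in 10 mM ammonium acetate pH 5.7, and plasma was taken from EDTA blood. Both were extracted with acetonitrile and measured by LC-MS/MS (MRM) against spiked standard curves at 4–4000 ng/mL.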

The test system of data set [8] is Plasma. Description: Elimination half life in plasma of B6C3F1 mouse at 2 mg/kg, iv. It counts as ADME, organism-based. Details: dose 2 mg/kg, route intravenous. Particulars: in vivo. The procedure, abridged:
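Female B6C3F1 mice received 2 mg/kg i.v., three per time point. Plasma levels were measured by LC-MS/MS with 1/x-weighted calibration, averaging triplicate injections. Half-life was derived from the elimination rate constant, taken as the slope of ln plasma concentration against time over the 4, 8 and 16 h points.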

The nature of data set [9]: AUC (0.5 to 16 hrs) in plasma of B6C3F1 mouse at 5 mg/kg, po. It is filed as ADME, organism-based. On the set-up: time 0.5-16 hr, dose 5 mg/kg, route oral. The procedure, abridged: (§3)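 Mice were dosed by oral gavage at 5 mg/kg. […] Bioavailability was obtained by comparing plasma AUC after oral dosing with AUC after 2 mg/kg i.v.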
The nature of data set [10]: Oral bioavailability in B6C3F1 mouse at 5 mg/kg. It counts as ADME, organism-based. Conditions: in vivo. The procedure, abridged:
as §3

Data set [11] can be described thus: AUC (0.5 to 16 hrs) in brain of B6C3F1 mouse at 2 mg/kg, iv. It is filed as ADME, organism-based. On the set-up: time upper 16 hr, time lower 0.5 hr, dose 2 mg/kg, route intravenous. The procedure, abridged: as §2
A short description of data set [12]: AUC (0.5 to 16 hrs) in plasma of B6C3F1 mouse at 2 mg/kg, iv. Details: time upper 16 hr, time lower 0.5 hr, dose 2 mg/kg, route intravenous. It counts as ADME, organism-based. The procedure, abridged: as §2

Structures are written as SMILES. Converted amounts (≈) assume the structure as drawn. The source made the active and inactive calls. The calls are words filed in the database; no cut-off is given here.

For the molecule `CC(C)OC(=O)c1nn(-c2ccc(Cl)cc2)c(=O)c2c(N)scc12`, in the data set listed under Homo sapiens, the inhibition result was “inactive”. Also, the solubility (kinetic) in data set [1] came to 32 µM (≈ 11.6 µg/mL). The inhibition in data set [2] worked out at 79%; in data set [3], 44%; in data set [4], 61%. Further, the Activity result in the data set on HEK293 is recorded as “Non-toxic”. Moreover, the Drug uptake in the data set on Brain stood at 436 ng/g; in the data set with Plasma [5] it was 84 ng/mL. For the same molecule, the BPR in data set [6] was determined as 5.2.

Consider `CCOC(=O)c1nn(-c2ccc(Cl)cc2)c(=O)c2c(N)scc12`, for which the inhibition entry in the data set listed under Homo sapiens is “inactive”. Besides, the solubility (kinetic) in [1] worked out at 13 µM (≈ 4.55 µg/mL). Further, the inhibition is 71% in data set [2], 70% in data set [3] and 48% in data set [4]. Moreover, the Activity entry in the data set with HEK293 is reported as “Non-toxic”. In addition, the results for the Drug uptake with Brain and in the data set with Plasma [5] were 67 ng/g and 20 ng/mL, respectively.

In the case of `CC(C)NC(=O)c1nn(-c2ccc(Cl)cc2)c(=O)c2c(N)scc12`, in the data set filed under Homo sapiens, the inhibition result was “inactive”. This molecule yielded a solubility (kinetic) in data set [1] of 32 µM (≈ 11.6 µg/mL). For the same molecule, the results for the inhibition in data set [2], in data set [3] and in [4] were 83%, 65% and 45%, respectively. Also, the Activity entry with HEK293 is reported as “Non-toxic”. For the same molecule, the Drug uptake was determined as 1100 ng/g in the data set with Brain and 499 ng/mL in the data set with Plasma [5].

On to `CCN(C)C(=O)c1nn(-c2ccc(Cl)cc2)c(=O)c2c(N)scc12`, for which the inhibition entry in the data set listed under Homo sapiens is “inactive”. Besides, the kinetic solubility in data set [1] was determined as 80 µM (≈ 29 µg/mL). Besides, the inhibition in [2] turned out to be 75%; in [3], 62%; in [4], 58%. Besides, the Activity entry with HEK293 is “Non-toxic”. The Drug uptake turned out to be 122 ng/g in the data set with Brain and 138 ng/mL in the data set on Plasma [5].

In the case of `CCNC(=O)c1nn(-c2ccc(Cl)cc2)c(=O)c2c(N)scc12`, the inhibition result in the data set listed under Homo sapiens was “inactive”. For the same molecule, in data set [1], the solubility (kinetic) was 32 µM (≈ 11.2 µg/mL). Moreover, the inhibition stood at 84% in data set [2], 94% in [3] and 87% in [4]. In the data set on HEK293, the Activity entry is “Non-toxic”. The Drug uptake with Brain was found to be 886 ng/g; with Plasma [5] it was 500 ng/mL.

For the molecule `CN(C)C(=O)c1nn(-c2ccc(Cl)cc2)c(=O)c2c(N)scc12`, in the data set filed under Homo sapiens, the inhibition entry was “inactive”. In [1], this molecule displayed a kinetic solubility of 32 µM (≈ 11.2 µg/mL). Also, the inhibition turned out to be 75% in data set [2], 69% in data set [3] and 69% in data set [4]. The Activity entry with HEK293 was “Non-toxic”. Besides, the Drug uptake in the data set on Brain was 14 ng/g; in the data set with Plasma [5], 30 ng/mL.

Take `CC(C)NC(=O)c1nn(-c2ccc(Br)cc2)c(=O)c2c(N)scc12`: in the data set listed under Homo sapiens, the inhibition result is “inactive”. Further, the kinetic solubility in [1] is 13 µM (≈ 5.29 µg/mL). Further, the inhibition in data set [2] is 85%; in data set [3] it was 58%; in [4], 55%. Moreover, the Activity result in the data set on HEK293 is listed as “Non-toxic”. In addition, the results for the Drug uptake in the data set on Brain and in the data set with Plasma [5] were 641 ng/g and 316 ng/mL, respectively.

As to `CNC(=O)c1nn(-c2ccc(Cl)cc2)c(=O)c2c(N)scc12`, in the data set listed under Homo sapiens, the inhibition entry is “inactive”. In [1], this molecule yielded a solubility (kinetic) of 13 µM (≈ 4.35 µg/mL). Also, the inhibition in data set [2] was found to be 78%; in data set [3], 68%; in data set [4], 61%. Further, the Activity result with HEK293 is on record as “Non-toxic”. In addition, the Drug uptake is 34 ng/g in the data set on Brain and 70 ng/mL with Plasma [5].

On to `Nc1scc2c(C(=O)NC3CC3)nn(-c3ccc(Cl)cc3)c(=O)c12`, for which the Kp in data set [7] amounted to 1.58. In the data set with Plasma [8], the “beta t1/2” value was “>= 2.5 hr”. Further, the AUC(0-t) in [9] was 526 ng·h/mL; in [11], 469 ng·h/mL; in data set [12] it was 297 ng·h/mL. The bioavailability in data set [10] worked out at 70%. Moreover, in the data set filed under Homo sapiens, the inhibition result is “inactive”. In data set [1], this molecule displayed a kinetic solubility of 32 µM (≈ 11.5 µg/mL). The values for the inhibition in [2], in [3] and in data set [4] were 83%, 69% and 58%, respectively. Moreover, the Activity entry in the data set with HEK293 was “Non-toxic”. Moreover, the Drug uptake with Brain was found to be 1299 ng/g; in the data set on Plasma [5], 823 ng/mL.

In the case of `Nc1scc2c(C(=O)O)nn(-c3ccc(Cl)cc3)c(=O)c12`, the inhibition result in the data set filed under Homo sapiens is “inactive”. Also, in data set [1], the solubility (kinetic) is above 200 µM. Also, the inhibition in [2] came out at 84%; in data set [3] it was 79%; in [4], 62%. For the same molecule, the Activity entry in the data set with HEK293 is given as “Non-toxic”. The Drug uptake stood at 121 ng/g in the data set with Brain and 5230 ng/mL in the data set on Plasma [5].
